Measurements published in the EternaBench riboswitch data.

Test system: MS2 coat protein
Experiment: apparent Kd, MS2 coat protein; higher = weaker binding; RNA-MaP array; FMN 200 µM where present
How it was run: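 Stalled E. coli RNA polymerase produced the designs on Illumina sequencing-chip clusters. SNAP-549-labelled MS2 coat protein was added from 0.7 or 1.5 nM, doubling to 3 µM, without and then with constant ligand, in 100 mM Tris-HCl pH 7.5, 80 mM KCl, 4 mM MgCl2, BSA, DTT, yeast tRNA and Tween-20. The apparent Kd is the median of filtered per-cluster fits of green signal normalised to red-channel RNA signal and control-cluster median Fmax.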

[1] = designed as: ON switch for flavin mononucleotide, no ligand
[2] = ligand present: flavin mononucleotide, designed as: ON switch for flavin mononucleotide
[3] = designed as: OFF switch for flavin mononucleotide, no ligand
[4] = ligand present: flavin mononucleotide, designed as: OFF switch for flavin mononucleotide

Row | Sequence | apparent Kd [1] | apparent Kd [2] | apparent Kd [3] | apparent Kd [4]
1 | GCGUAACAUGAGGAUCACCCAUGUACCCGAGAAUUCGGGUCUAGAAGGGUGACCGGUCGUUUGGCACAGGAUAUAGACGUUGUG | 30.7 nM | 11.3 nM | – | –
2 | ACGUCUUAGUAGAAGGGACAUCGGCUGGUAAGCAUCAUCUCCUUCUCACAUGAGGAUCACCCAUGUCAGGAUAUACUAAGAGUC | – | – | 12.3 nM | 38.2 nM
3 | GUCGUGUGAGGAUAUGGAUAGUAGCAGUGGCGGUCGGCGACCUAGAAGGCACAUGAGGAUCACCCAUGUAAGAG | – | – | 40.6 nM | 37.8 nM
4 | ACUCGCGGAGAGAAGGGAUUUGUACAUGAGGAUCACCCAUGUCGCACGGUCAGGAUAUCUUCGUCAGGUACAACAUACGUCCCG | 16.8 nM | 6.99 nM | – | –
5 | CGUAUGUAAGGAUAUAGCCACAUUACGAAUAAGUAGUGUGGCUAGAAGGUACAUGAGGAUCACCCAUGUAUGGG | – | – | 153 nM | 85.3 nM
6 | CGUGCGUAUGUGAGGAUAUGCUGGUCCUUGGAUCGGCAGAAGGCACAUGAGGAUCACCCAUGUGGUGUCGUACG | – | – | 351 nM | 22.9 nM
7 | GGUGCGUUUGUGAGGAUAUGCUGGUCCUUGGAUCAGCAGAAGGCACAUGAGGAUCACCCAUGUGGUGUCCGUCC | – | – | 222 nM | 117 nM
8 | UGUAACCGAGGAUAUACAUGAGGAUCACCCAUGUAAUGUAGUAUAGUGUAUGUGAGGUGUAGAAGGUGGGAUGU | – | – | 75.6 nM | 71.6 nM
9 | CUUAGGUGAGGAUAUUAGUAGUAAAUGAAUAAAAUUAUUACUGAGAAGGCACAUGAGGAUCACCCAUGUUCCUC | – | – | 35.8 nM | 444 nM
10 | ACAUGAGGAUCACCCAUGUAUUACAUGGUUAAGUUUAUUAACAGAAGGCGAAAAUACCAAUUGAUCGAGGAUAUGUAAUCAAUU | – | – | 33.8 nM | 43.2 nM
11 | AUGCUUAUCGAAGGAUAUGGUUACAUGAGGAUCACCCAUGUUAUGCUUGGUUACUUGUUUAGUUUCCAGAAGGUCGAUUAGUUA | – | – | 46.9 nM | 174 nM
12 | UGGUCCUGAGGAUAUGCACCUCAAGUUAUCGUUCACCAUGCACAUGAGGAUCACCCAUGUAGAAGGUAGGAUCG | – | – | 18.8 nM | 16.6 nM
13 | AAUUAAUUGUAGAAGGUACUUAAUUAUGUUAUGUAAGGAUAUACGUAAUUAUUACGACAUGUAUGACAUGAGGAUCACCCAUGU | 7.72 nM | 7.82 nM | – | –
14 | ACACGACAUGAGGAUCACCCAUGUUUCCGAUUCACAGGAUAUGGGACAUCCGGAGGGUGACCAGAAGGGUGACUCG | 151 nM | 28.3 nM | – | –
15 | CCUAUUAGAAAAUAGACGAAGUGGCCAGAAGGUGAAUGCCACAUGAGGAUCACCCAUGUUUCGAUCAAGGAUAUGGUUUCUCAC | 630 nM | 203 nM | – | –
16 | UUACUCAUGUAAGGAUAUGCAGCCGAAACGGCUGUAGAAGGUACUAAAAUACAUGAGGAUCACCCAUGUCUUUUUAAUUUAGAC | 103 nM | 74.6 nM | – | –
17 | GGUUGGCGAGGAUAUACAUGAGGAUCACCCAUGUGGUCCUGAGAUAGAAUAGACCUUUGUAGAAGGCGCGGGUC | – | – | 172 nM | 136 nM
18 | GUCAGCUCGUGAGGAUAUACAUGUGCUGGAGACAGCAUUAAAUUUUUCACAUGAGGAUCACCCAUGUAGAAGGCACGAGCUGAU | – | – | 18.4 nM | 49.4 nM
19 | AUCAUGAGAGGAUAUACAUGAGGAUCACCCAUGUGGUAAACACCAUGAGCUCAAUUACGUAGAAGGCUCAUUUG | – | – | 26.4 nM | 45.6 nM

Row | Sequence | apparent Kd [1] | apparent Kd [2] | apparent Kd [3] | apparent Kd [4]
20 | GGAUAGGACAGAGGAUAUACGUGCUAGAGAUACUAGCAAAAUUUCCUAACAUGAGGAUCACCCAUGUAGAAGGCUGUCCUAUCG | – | – | 6.61 nM | 13.3 nM
21 | CAUAACUUUGAUCUCUCCUACAUGAGGAUCACCCAUGUUGAGAGAAGGAGGCGGCGGAGUGCCGCCUAGGAUAUCUGAAGGGUC | – | – | 6.06 nM | 7.35 nM
22 | GUAGUGUAUGUAGGAUAUGUGAAGCAAAGCUUCACAGAAGGACAUGAGGAUCACCCAUGUAUUGCAGUCAGCAAUCUGACUGCU | – | – | 41 nM | 145 nM
23 | GUAACAUGAGGAUCACCCAUGUAUAGAACACUCAAUAGAUCUGAGGAUAUAGUGGAAUUUACACACUAGAAGGCAGUGGGUACA | 53.9 nM | 31.9 nM | – | –
24 | CGAGUACAUGAGGAUCACCCAUGUAAUGAAUUGUCAGGAUAUGGAGAUUGAUGACAUGCGCCAGAAGGGACAUCUG | 49.7 nM | 40.8 nM | – | –
25 | GUGAACAUGAGGAUCACCCAUGUAGCUCACUGCCAGUGGCUACAGGAUAUAGCACUCCGAAGGUGCUAGAAGGGUGGCCUAGAA | 92.8 nM | 22.1 nM | – | –
26 | CCAUGGCUGUAAGGAUAUGUCUGACAAAGUCAGACAGAAGGUACAUGAGGAUCACCCAUGUGAAGAAAACCACAUUUGCCAUGG | – | – | 6.68 nM | 8.41 nM
27 | GCACUGGAUGUAGGAUAUCAGGACGAUAAGUCCUGAGAAGGACAUGAGGAUCACCCAUGUAAAACUCAACCAGUGCAUAAUAUA | – | – | 14.5 nM | 18.5 nM
28 | AUUUAAAUGUCAGGAUAUGGUAGUUUAUACUUAUCAGAAGGGAUAAUUAUACUCAAGUACAUGAGGAUCACCCAUGUUAAAUCA | 30.5 nM | 15.8 nM | – | –
29 | GAGAUGUGAGGAUAUCUGGACCGUGGAAGAGCCACGGUCCGAGAGAAGGCACAUGAGGAUCACCCAUGUGAUGA | – | – | 38.4 nM | 171 nM
30 | UGUGGGUGAUCAGGAUAUCCGUAUACAUGAGGAUCACCCAUGUCCUUGCUCAGCCGGGUAAGUUUGGAGAAGGGAUCAUCAAAU | 357 nM | 32.1 nM | – | –
31 | AGAAAACAUGAGGAUCACCCAUGUAGAAAUAUGGGAGGAUAUACAAAGACGAAAGUCAAGGUAGAAGGCCUAAAGA | 86.7 nM | 27.4 nM | – | –
32 | GAAUAUUCGUUGUACAUGAGGAUCACCCAUGUGUCUUUACAUGAGGAUAUGGAUUCUAAUUGGAUCCAGAAGGCAUGAAUAUUC | 154 nM | 53.1 nM | – | –
33 | CAGUUCUGAGGAUAUCCAUCCUCCUACAUGAGGAUCACCCAUGUUUCCCUCUGGGUUUUCGGAGAAGGCAGUUAUC | – | – | 299 nM | 547 nM
34 | UUUUAACAUGAGGAUCACCCAUGUGAGGAUAUCGUAAUUUUUAUUAAUAUUAAUAAAACGAGAAGGCACAUUUU | – | – | 96.6 nM | 81 nM
35 | AUUAAAACAUAGGAUAUCGAAUUUAUCAUUUAACGAGAAGGAUGAACAUGAGGAUCACCCAUGUGGUAUCAUGG | – | – | 361 nM | 207 nM
36 | AAAUUGCUAGAGGAUAUCGGAUAGGAUUUAUUGCGAGAAGGCUGGACAUGAGGAUCACCCAUGUUCUGUUGGGA | – | – | 23.9 nM | 36.6 nM
37 | UUUUAACAUGAGGAUCACCCAUGUGAGGAUAUCGAAAUUUAUAUUAAUAUUUAUAAUUCGAGAAGGCACAUUUU | – | – | 170 nM | 148 nM
38 | AAAAAGCUAGGAUAUACAUGAAAAAAAAAAAAGUAAAAAAAACAUGAGGAUCACCCAUGUAGAAGGAGCAAAAA | – | – | 44 nM | 39.5 nM

Row | Sequence | apparent Kd [1] | apparent Kd [2] | apparent Kd [3] | apparent Kd [4]
39 | GAUAGGACAGAGAAGGUACGUGCUAGAGAUACUAGCAAAAUUACCUCACAUGAGGAUCACCCAUGUAAGGAUAUCUGUCCUAUC | – | – | 4.82 nM | 5.54 nM
40 | GUGUAGAUAGGAUAUGCAUAGAGCUUACGAAAGUAGGCUCUACAUGAGGAUCACCCAUGUAGAAGGGUCUACAC | – | – | 27.9 nM | 21.2 nM
41 | UAGUAUCAACGAGGAUAUAAUAUGUUCAAUUUUUUAUAUUGUUUACAUGAGGAUCACCCAUGUUAUUAGAAGGCGUAUGGGAUU | 61.8 nM | 47.7 nM | – | –
42 | UAGGAGUACGUAGGAUAUGUAGGAUAUUCCUACAUGAGGAUCACCCAUGUUAGCAUGGAAGAAGGACAGAAGGACGUGCUCCUU | 1090 nM | 16.1 nM | – | –
43 | UGUUUUUAUGUGAGGAUAUGGGUUUGGUUGCGGGCUUAGAAGGUACAUGAGGAUCACCCAUGUACUUUGUGCAU | – | – | 16.4 nM | 17 nM
44 | UUUUAACAUGAGGAUCACCCAUGUGAGGAUAUCGAAAUUUAUAUUAAUAUUAUUAAUUCGAGAAGGCACAUUUU | – | – | 117 nM | 117 nM
45 | AAGUAGAUCCGAGGAUAUACAUAGUGGAAUCGCUACAUGAGGAUCACCCAUGUAGAAGGCGGAUCUACAGGUACUAAAGUACCA | – | – | 14 nM | 112 nM
46 | GGUUGACAAAGUCAACCUUAACGAACAUGAGGAUCACCCAUGUAGGAUAUGCUACUCAAAGAGUAGCAGAAGGACAUGUGCCUU | – | – | 33 nM | 278 nM
47 | GAAUUCGCAUGAGGAUAUGCACUCAUUUCAUGUGCAGAAGGUAUUUCAUUAGACAUGAGGAUCACCCAUGUAUUGGUCAUUAAC | 19.3 nM | 14.7 nM | – | –
48 | GCAGUGUCAGGAUAUAGUUCGAGUUCGGAAAUGAGCUUGAGCUAGAAGGGACAUGAGGAUCACCCAUGUGCUGU | – | – | 38 nM | 83.2 nM
49 | GUACAGAAGGAGAAGGGCUAGGAGGUCCAGCUUAUGUGUGUUGCAACAUGAGGAUCACCCAUGUAGCAGGAUAUCCUUUGUACA | – | – | 41.1 nM | 440 nM
50 | GUAGCAUAAUUAGGAUAUUCAGCGAAUAGAUUGACAUGAGGAUCACCCAUGUGGCGAAAGCCGAGGGAGAAGGGAUAAUGCUAC | 157 nM | 61.1 nM | – | –
51 | ACUAAGAGAGGAUAUACUAACAAACCUCAAACAUACAUCAAACAUGAGGAUCACCCAUGUAGAAGGCUCAAACU | – | – | 30.5 nM | 31.6 nM
52 | CGAUGACACAGUCAUCCAAUACGAACAUGAGGAUCACCCAUGUAGGAUAUGGUACUCACAGAGUAGCAGAAGGACAUGUGCCUU | – | – | 72.8 nM | 158 nM
53 | UCCUGACAUGAGGAUCACCCAUGUUAGGAUAUGGCUUAGGGCGCGUCUGUGUGUUGGGUUAGAAGGGAUGUGGG | – | – | 17.6 nM | 16.8 nM
54 | UUAUCUAUGUAAGGAUAUCGAUGAUAUACGCAUCCGACAUGAGGAUCACCCAUGUUAUAUUUUGUCGAGAAGGUACAUUGUCGG | 46.8 nM | 50.3 nM | – | –
55 | GCCAUCGGGUGAGGAUAUAAAAUUAUAAUUAAAUUAGAAGGCACCUCAUAAGACAUGAGGAUCACCCAUGUAGUUAAGAUGGCA | 87.6 nM | 29.5 nM | – | –
56 | CGGCAUGUCUGAGGAUAUCUGCACGUUUAGUGCAGAGAAGGCAGAACAUGAGGAUCACCCAUGUAGAUCAUUAACCGAUUAAUU | – | – | 228 nM | 337 nM
